Experimental data: ChEMBL document CHEMBL4373680, “Small antibacterial molecules highly active against drug-resistant Staphylococcus aureus” (Medchemcomm, 2019)
In brackets after ≈: the same amount, converted by molar mass. Activity calls are given as the source filed them. The rule behind the calls is not given here.

Columns and labels:
Staphylococcus aureus [1] = experiment: Antibacterial activity against methicillin-resistant Staphylococcus aureus ATCC 33591 after 24 hrs by tecan plate reader analysis; format: functional; settings: ATCC 33591, 24 h
Procedure, shortened: (§1)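 Colony grown 24 h on NB agar at 37 °C, then 6 h in nutrient broth to mid-log (10⁸ CFU/mL by drop plating), diluted to 10⁵ CFU/mL in Mueller Hinton broth; added 9:1 to two-fold serial compound dilutions in MHB. Incubated 24 h, 37 °C; OD600 read. Triplicate per concentration, experiment run twice; MIC taken from the range of triplicate OD values.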

Staphylococcus aureus [2] = experiment: Antibacterial activity against methicillin-resistant Staphylococcus aureus R3545 clinical isolate after 24 hrs by tecan plate reader analysis; format: functional; settings: R3545, 24 h; procedure, shortened: as §1
Staphylococcus aureus [3] = experiment: Antibacterial activity against methicillin-resistant Staphylococcus aureus R3889 clinical isolate after 24 hrs by tecan plate reader analysis; format: functional; settings: R3889, 24 h; procedure, shortened: as §1
Staphylococcus aureus [4] = experiment: Antibacterial activity against methicillin-resistant Staphylococcus aureus R3890 clinical isolate after 24 hrs by tecan plate reader analysis; format: functional; settings: R3890, 24 h; procedure, shortened: as §1
Escherichia coli = experiment: Antibacterial activity against Escherichia coli MTCC 443 after 24 hrs by tecan plate reader analysis; format: functional
Procedure, shortened: (§2)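 Broth microdilution MIC. Glycerol stocks grown on MacConkey agar 24 h at 37 °C, then a single colony in nutrient broth 6 h to mid-log (~10⁸ CFU/mL). Cells diluted to 10⁵ CFU/mL in Mueller Hinton broth and added to two-fold compound dilutions. Incubated 24 h at 37 °C, OD600 read. Triplicate wells, experiment run twice.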

Acinetobacter baumannii = experiment: Antibacterial activity against Acinetobacter baumannii MTCC 1425 after 24 hrs by tecan plate reader analysis; format: functional; procedure, shortened: as §2
Klebsiella pneumoniae = experiment: Antibacterial activity against Klebsiella pneumoniae ATCC 700603 after 24 hrs by tecan plate reader analysis; format: functional; procedure, shortened: as §2
Pseudomonas aeruginosa = experiment: Antibacterial activity against Pseudomonas aeruginosa MTCC 424 after 24 hrs by tecan plate reader analysis; format: functional; procedure, shortened: as §2
[5] = Hemolytic activity in human erythrocytes after 1 hr; format: ADME, cell-based, Erythrocyte
Procedure, shortened: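 Heparinized donor blood. Erythrocytes washed three times in PBS and resuspended to 5 vol%, then mixed 3:1 with compound serially diluted in water. Incubated 1 h at 37 °C and centrifuged. Supernatant A540 read; % hemolysis relative to water and 0.1 vol% Triton-X controls.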

Staphylococcus aureus [6] = experiment: Antibiofilm activity against Staphylococcus aureus R3545 assessed as reduction in biofilm biomass at 32 ug/ml incubated for 24 hrs followed by plating on agar plate for 24 hrs by crystal violet staining assay relative to control; format: functional; settings: R3545, 24 h
Procedure, shortened: (§3)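 Biofilms grown 24 h static at 37 °C on coverslips (10⁵ CFU/mL in nutrient broth, 1% glucose, 1% NaCl) and treated 24 h, then PBS-washed, air-dried 10–15 min, stained with 0.1% w/v crystal violet 5–10 min, washed, dye recovered in 95% ethanol; OD 522 nm read. Run twice, mean with standard deviation.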

Staphylococcus aureus [7] = experiment: Antibiofilm activity against Staphylococcus aureus ATCC 33591 assessed as reduction in biofilm biomass at 32 ug/ml incubated for 24 hrs followed by plating on agar plate for 24 hrs by crystal violet staining assay relative to control; format: functional; settings: ATCC 33591, 24 h; procedure, shortened: as §3
Staphylococcus aureus [8] = experiment: Antibacterial activity against vancomycin-resistant Staphylococcus aureus clinical isolate 1 after 24 hrs by tecan plate reader analysis; format: functional; settings: clinical isolate 1, 24 h; procedure, shortened: as §1
Staphylococcus aureus [9] = experiment: Antibacterial activity against vancomycin-resistant Staphylococcus aureus clinical isolate 4 after 24 hrs by tecan plate reader analysis; format: functional; settings: clinical isolate 4, 24 h; procedure, shortened: as §1
Staphylococcus aureus [10] = experiment: Bactericidal activity against metabolically inactive stationary phase methicillin-resistant Staphylococcus aureus ATCC 33591 assessed as reduction in bacterial colony formation at 32 ug/ml incubated for 6 hrs followed by plating on agar plate for 24 hrs by visual counting analysis; format: functional, organism-based
Staphylococcus aureus [11] = experiment: Bactericidal activity against metabolically inactive stationary phase methicillin-resistant Staphylococcus aureus R3545 assessed as reduction in bacterial colony formation at 32 ug/ml incubated for 6 hrs followed by plating on agar plate for 24 hrs by visual counting analysis; format: functional, organism-based
[12] = Klebsiella pneumoniae, 700603, 24 h

Compound	MIC (Staphylococcus aureus [1]) [µg/mL]	MIC (Escherichia coli; MTCC 443, 24 h) [µg/mL]	MIC (Acinetobacter baumannii; MTCC 1425, 24 h) [µg/mL]	MIC (Klebsiella pneumoniae; [12]) [µg/mL]	MIC (Pseudomonas aeruginosa; MTCC 424, 24 h) [µg/mL]	HC50 at 1 h [5] [µg/mL]	other results
COc1cccc(OC)c1C(=O)N[C@@H]1C(=O)N2[C@@H]1SC(C)(C)[C@@H]2C(=O)O [METHICILLIN]	> 32						MIC (Staphylococcus aureus [2]): 16 to 32 µg/mL (≈ 42.1 to 84.1 µM); MIC (Staphylococcus aureus [3]): 16 to 32 µg/mL (≈ 42.1 to 84.1 µM); MIC (Staphylococcus aureus [4]): > 32 µg/mL
CCCCCCCCNC(=O)C[N+](C)(CCO)CCCCCCCC[N+](C)(CCO)CC(=O)NCCCCCCCC.[Br-].[Br-] (stereo not drawn)	0.5 to 1	1 to 2	8	8	16	61	
COLISTIN							MIC (Escherichia coli): 1 µg/mL; MIC (Acinetobacter baumannii): 0.5 µg/mL; MIC (Klebsiella pneumoniae): 1 µg/mL; MIC (Pseudomonas aeruginosa): 1 µg/mL
CCCCCCCCNC(=O)C[N+](C)(CCO)CCCCCCCCCC[N+](C)(CCO)CC(=O)NCCCCCCCC.[Br-].[Br-] (stereo not drawn)	0.25 to 0.5	0.5	4	4	4	28	
CN[C@H](CC(C)C)C(=O)N[C@H]1C(=O)N[C@@H](CC(N)=O)C(=O)N[C@H]2C(=O)N[C@H]3C(=O)N[C@H](C(=O)N[C@H](C(=O)O)c4cc(O)cc(O)c4-c4cc3ccc4O)[C@H](O)c3ccc(c(Cl)c3)Oc3cc2cc(c3O[C@@H]2O[C@H](CO)[C@@H](O)[C@H](O)[C@H]2O[C@H]2C[C@](C)(N)[C@H](O)[C@H](C)O2)Oc2ccc(cc2Cl)[C@H]1O [VANCOMYCIN]	0.5 to 1 (≈ 0.345 to 0.69 µM)						inhibition at 32 µg/mL (Staphylococcus aureus [6]): 10%; inhibition at 32 µg/mL (Staphylococcus aureus [7]): 10%; MIC (Staphylococcus aureus [8]): 512 µg/mL (≈ 353 µM); MIC (Staphylococcus aureus [9]): 512 µg/mL (≈ 353 µM); Activity (Staphylococcus aureus [10]): inactive; Activity (Staphylococcus aureus [11]): inactive
CCCCCCCCNC(=O)C[N+](C)(CCO)CCC[N+](C)(CCO)CC(=O)NCCCCCCCC.[Br-].[Br-] (stereo not drawn)	2	16	32	32	8	178	
CCCCCCNC(=O)C[N+](C)(CCO)CCC[N+](C)(CCO)CC(=O)NCCCCCC.O=C([O-])C(F)(F)F.O=C([O-])C(F)(F)F (stereo not drawn)	256	> 256	> 256	> 256	> 256	> 1020	
CCCCCCNC(=O)C[N+](C)(CCO)CCCCCC[N+](C)(CCO)CC(=O)NCCCCCC.O=C([O-])C(F)(F)F.O=C([O-])C(F)(F)F (stereo not drawn)	256	> 256	> 256	> 256	> 256	> 1020	
CCCCCCCCCCNC(=O)C[N+](C)(CCO)CCCCCC[N+](C)(CCO)CC(=O)NCCCCCCCCCC.[Br-].[Br-] (stereo not drawn)	0.5	1	2	2 to 4	4	31	
CCCCCCCCCCNC(=O)C[N+](C)(CCO)CCCCCCCCCCCC[N+](C)(CCO)CC(=O)NCCCCCCCCCC.[Br-].[Br-] (stereo not drawn)	2	4	2	16	32	16	
CCCCCCCCNC(=O)C[N+](C)(CCO)CCCCCCCCCCCC[N+](C)(CCO)CC(=O)NCCCCCCCC.[Br-].[Br-] (stereo not drawn)	0.25	0.5 to 1	2	2	4	12	
